Results: ChEMBL document CHEMBL4376859, “Prodrugs for nitroreductase-based cancer therapy-3: Antitumor activity of the novel dinitroaniline prodrugs/Ssap-NtrB enzyme suicide gene system: Synthesis, in vitro and in silico evaluation in prostate cancer” (Eur J Med Chem, 2020)
pIC50: −log10 of the molar value. Calls of active or inactive are those of the source. The rule behind the calls is not given here.

How the values were obtained:
[1] = Cytotoxicity against human HUVEC cells assessed as cell viability at 9 to 150 uM after 48 hrs by MTT assay relative to control; format: cell-based; details: read-out: Activity
Procedure, shortened: (§1)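 Hep3B hepatoma, PC-3 prostate cancer and HUVEC (healthy control) cells were exposed to nitro compounds at 150, 75, 38, 19 and 9 µM for 24 h and 48 h. Viability was read by MTT assay, and IC50 values were derived from the growth inhibition curves.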

[2] = system: PC-3; test: Cytotoxicity against human PC3 cells assessed as cell viability at 9 to 150 uM after 24 hrs by MTT assay relative to control; format: functional; procedure, shortened: as §1
[3] = system: PC-3; test: Cytotoxicity against human PC3 cells assessed as cell viability after 24 hrs by MTT assay; format: functional, cell-based; procedure, shortened: as §1
[4] = system: PC-3; test: Cytotoxicity against human PC3 cells assessed as cell viability at 9 to 150 uM after 48 hrs by MTT assay relative to control; format: functional; procedure, shortened: as §1
[5] = system: HUVEC; test: Cytotoxicity against human HUVEC cells assessed as cell viability after 24 hrs by MTT assay; format: cell-based; details: for pIC50: Homo sapiens, HUVEC; procedure, shortened: as §1
[6] = system: Hep 3B2; test: Cytotoxicity against human Hep3B cells assessed as cell viability after 48 hrs by MTT assay; format: functional, cell-based; procedure, shortened: as §1
[7] = system: Hep 3B2; test: Cytotoxicity against human Hep3B cells assessed as cell viability after 24 hrs by MTT assay; format: functional, cell-based; procedure, shortened: as §1
[8] = Cytotoxicity against human HUVEC cells assessed as cell viability at 9 to 150 uM after 24 hrs by MTT assay relative to control; format: cell-based; details: read-out: Activity; procedure, shortened: as §1
[9] = system: PC-3; test: Cytotoxicity against human PC3 cells assessed as cell viability after 48 hrs by MTT assay; format: functional, cell-based; procedure, shortened: as §1
[10] = biological target: T1, Putative nitroreductase (Staphylococcus saprophyticus subsp. saprophyticus (strain ATCC 15305 / DSM20229 / NCIMB 8711 / NCTC 7292 / S-41), UniProt Q4A0P1); test: Substrate activity at Staphylococcus saprophyticus nitroreductase expressed in Escherichia coli BL21 (DE3) assessed as retention time by HPLC analysis; format: ADME
T1 sequence (Q4A0P1 whole entry): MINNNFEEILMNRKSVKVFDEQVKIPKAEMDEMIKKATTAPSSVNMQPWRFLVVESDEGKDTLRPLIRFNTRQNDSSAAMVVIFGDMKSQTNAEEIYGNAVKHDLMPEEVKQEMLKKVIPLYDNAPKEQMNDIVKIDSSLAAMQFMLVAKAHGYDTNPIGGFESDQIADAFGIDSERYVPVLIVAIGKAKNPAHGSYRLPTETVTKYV

[11] = system: HUVEC; test: Cytotoxicity against human HUVEC cells assessed as cell viability after 48 hrs by MTT assay; format: cell-based; procedure, shortened: as §1
[12] = system: PC-3; test: Cytotoxicity against human PC3 cells assessed as reduction in cell viability after 48 hrs by SRB assay; format: functional, cell-based
Procedure, shortened: (§2)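 Compounds were reduced outside the cells by purified His-tag (Ni column) Ssap-NtrB. The reaction mix held 600 µM NADH and compound (150, 39, 9 µM, or 180, 18, 1.8 nM) and was applied to PC-3 cells. Controls were compound alone in 25 mM Tris/HCl pH 7.5, and enzyme alone at 31 µg/mL. After 48 h, SRB absorbance was read at 492 nm and converted to % viability.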

[13] = biological target: T1, Putative nitroreductase; test: Substrate activity at Staphylococcus saprophyticus nitroreductase NtrB assessed as Kcat/Km using NADPH as cofactor in Tris-Cl buffer at pH 7.5 by HPLC analysis relative to CB1954/NfsB; format: ADME
[14] = system: Hep 3B2; test: Cytotoxicity against human Hep3B cells assessed as cell viability at 9 to 150 uM after 24 hrs by MTT assay relative to control; format: functional; procedure, shortened: as §1
[15] = system: Hep 3B2; test: Cytotoxicity against human Hep3B cells assessed as cell viability at 9 to 150 uM after 48 hrs by MTT assay relative to control; format: functional; procedure, shortened: as §1
[16] = system: PC-3; test: Cytotoxicity against human PC3 cells […] Staphylococcus saprophyticus nitroreductase NtrB assessed as reduction in cell viability in presence of NADH as cofactor after 48 hrs by SRB assay; format: functional, cell-based; details: PC-3, 48 h; procedure, shortened: as §2
[17] = biological target: T1, Putative nitroreductase; test: Substrate activity at Staphylococcus saprophyticus nitroreductase NtrB assessed as enzyme specific activity using NADH as cofactor in Tris-Cl buffer at pH 7.5 by HPLC analysis; format: ADME

Structure (SMILES) | viability at 48 h, up to 150 µM [1] [%] | Activity [2] [%] | IC50 ([3]; pc-3) | Activity [4] | Activity ([5]; human, huvec) | pIC50 [6] | pIC50 [7] | viability at 24 h, up to 150 µM [8] [%] | IC50 [9] | Retention_time [10] [min] | Activity ([11]; human, huvec) | Activity [12] | fold change (FC) [13] | Activity [14] | Activity [15] | pIC50 [16] | Activity [17] [U/mg] | pIC50 [5] | pIC50 ([11]; Homo sapiens, HUVEC) | pIC50 ([3]; Homo sapiens, PC-3, 24 h, read-out: IC50)
O=[N+]([O-])c1ccc(Nc2ccccc2)c([N+](=O)[O-])c1 | > 80 | >80 | Not Active | >80% | Non-Toxic | 3.82 | 4.07 | > 80 | Not Active | 18.41 | Non-Toxic | inactive |  |  |  |  |  |  |  | 
CC(C)Nc1ccc([N+](=O)[O-])cc1[N+](=O)[O-] | > 80 | >80 |  | >80% |  |  |  | > 80 |  | 17.94 |  | inactive | 0.74 | >80% | 51 - 80% | 5.01 |  |  |  | 
O=[N+]([O-])c1cc([N+](=O)[O-])c(Nc2ccc(O)cc2)cc1Nc1ccc(O)cc1 |  | >80 |  |  |  | 4.84 |  |  | Not Active | 21.2 |  |  |  | 51 - 80% |  |  | 1.61 | 4.18 | 3.82 | 
O=[N+]([O-])c1cc([N+](=O)[O-])c(Nc2ccc(Cl)cc2)cc1Nc1ccc(Cl)cc1 | 51 to 80 |  |  | 51 - 80% |  |  |  |  |  | 35 |  |  |  | 51 - 80% | 51 - 80% |  | 5.77 | 4.06 |  | 3.82
